Measurements: ChEMBL document CHEMBL3098047, “Design, synthesis and structure-activity relationships of substituted oxazole-benzamide antibacterial inhibitors of FtsZ” (Bioorg Med Chem Lett, 2014)
≈ marks a conversion by molar mass, not a printed value.

Key:
[1] = AUC in Balb/c mouse at 3 mg/kg, iv by LC-MS/MS analysis; format: ADME, organism-based; design: dose 3 mg/kg, route intravenous; conditions: plasma
[2] = Metabolic stability in mouse plasma assessed as compound remaining at 10 uM after 24 hrs by LC-MS/MS analysis; format: ADME, cell-free; conditions: read-out: Stability
Summary of the method: (§1)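 Compound at 10 μM in PBS pH 7.4 or neat mouse plasma, 5% v/v DMSO final, incubated 24 h at 37 °C. Samples extracted with acetonitrile and centrifuged; supernatant analysed by LC-MS; reported as % remaining.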

[3] = Kinetic solubility of the compound in PBS buffer at pH 7.4 after 24 hrs by turbidimetric method; format: physicochemical; conditions: read-out: Kinetic_solubility
Summary of the method: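 Turbidimetric: doubling dilutions in DMSO diluted twenty-fold into PBS pH 7.4, equilibrated 24 h at room temperature, absorbance read at 620 nm. Value is highest concentration with no measurable precipitate.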

[4] = Clearance in Balb/c mouse at 3 mg/kg, iv by LC-MS/MS analysis; format: ADME, organism-based; design: dose 3 mg/kg, route intravenous; conditions: in vivo
Staphylococcus aureus [5] = assay: Antibacterial activity against Staphylococcus aureus harboring FtsZ G196A mutant by broth microdilution method; format: functional
Summary of the method: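 S. aureus ATCC 29213 derivative with G196A substitution in FtsZ; MIC by broth microdilution following CLSI guidelines; reported in µg/mL.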

[6] = Half life in Balb/c mouse at 3 mg/kg, iv by LC-MS/MS analysis; format: ADME, organism-based; design: dose 3 mg/kg, route intravenous; conditions: in vivo
[7] = Initial plasma concentration in Balb/c mouse at 3 mg/kg, iv by LC-MS/MS analysis; format: ADME, organism-based; design: dose 3 mg/kg, route intravenous
[8] = Half life in CD-1 mouse hepatocytes at 10 uM by LC-MS/MS analysis; format: ADME, cell-based, Hepatocyte
Summary of the method: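 Cryopreserved CD-1 mouse hepatocytes (5×10^4 cells), compound 10 μM in duplicate, 0.5% v/v DMSO final; stopped with DMSO at seven time points up to 120 min. Acetonitrile extraction, centrifugation, LC-MS of supernatant; half-life in min.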

[9] = Half life in mouse microsomes at 10 uM by LC-MS/MS analysis; format: ADME, Microsome
Summary of the method: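 Mouse microsomes at 1 mg/mL protein, compound 10 μM, 0.1% v/v DMSO final; started with 1 mM NADPH, stopped with DMSO at 0, 10, 30, 60 min. Acetonitrile extraction, centrifugation, LC-MS of supernatant; half-life in min.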

[10] = biological target: T1, Cell division protein FtsZ (Staphylococcus aureus) (UniProt P0A031); assay: Inhibition of Staphylococcus aureus ATCC 29213 FtsZ-mediated cell division phenotype
T1 sequence (whole entry): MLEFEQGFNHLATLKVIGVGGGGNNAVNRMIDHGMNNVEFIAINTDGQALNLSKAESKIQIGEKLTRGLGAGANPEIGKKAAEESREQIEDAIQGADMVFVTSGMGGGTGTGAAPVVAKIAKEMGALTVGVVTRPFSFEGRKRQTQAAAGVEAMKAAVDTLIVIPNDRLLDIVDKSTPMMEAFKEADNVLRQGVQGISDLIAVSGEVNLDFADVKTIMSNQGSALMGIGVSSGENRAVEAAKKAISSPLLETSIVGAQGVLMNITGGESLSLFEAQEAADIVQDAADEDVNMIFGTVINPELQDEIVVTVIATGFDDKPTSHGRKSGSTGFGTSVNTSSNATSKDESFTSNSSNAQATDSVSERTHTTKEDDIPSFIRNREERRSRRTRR
Summary of the method: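 S. aureus ATCC 29213 cell division inhibition assay run alongside MIC testing; value is the lowest concentration at which an inhibition of cell division phenotype was seen (µg/mL).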

[11] = Volume of distribution in Balb/c mouse at 3 mg/kg, iv by LC-MS/MS analysis; format: ADME, organism-based; design: dose 3 mg/kg, route intravenous; conditions: in vivo
[12] = Chemical stability of the compound in PBS buffer assessed as compound remaining at 10 uM at pH 7.4 after 24 hrs by LC-MS/MS analysis; format: physicochemical; conditions: read-out: Stability; summary of the method: as §1
Staphylococcus aureus [13] = assay: Antibacterial activity against Staphylococcus aureus ATCC 29213 by broth microdilution method; format: functional
Summary of the method: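 Broth microdilution MIC per CLSI guidelines against S. aureus ATCC 29213; MIC in µg/mL.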

## NC(=O)c1c(F)ccc(OC(CO)c2nc(-c3ccc(C(F)(F)F)cc3)c(Br)o2)c1F (racemic)
[1]
  AUC: 6700 ng·h/mL
[2]
  remaining at 24 h, 10 µM: 100%
[3]
  solubility kinetic at 24 h: 100 µg/mL (≈ 197 µM)
[4]
  clearance: 7 mL/min/kg
Staphylococcus aureus [5]
  MIC: 8 µg/mL (≈ 15.8 µM)
[6]
  half-life: 2.12 h
[7]
  C0: 4200 ng/mL
[8]
  half-life at 10 µM: 1.19 h
[9]
  half-life at 10 µM: > 2 h
[10]
  MIC: 0.5 µg/mL (≈ 0.986 µM)
[11]
  Vd: 1.3 L/kg
[12]
  remaining at 24 h, 10 µM: 102%
Staphylococcus aureus [13]
  MIC: 0.25 µg/mL (≈ 0.493 µM)

## CCCc1oc(COc2ccc(F)c(C(N)=O)c2F)nc1-c1ccc(Cl)cc1
[1]
  AUC: 400 ng·h/mL
[2]
  remaining at 24 h, 10 µM: 101%
[4]
  clearance: 137 mL/min/kg
[6]
  half-life: 0.417 h
[7]
  C0: 1200 ng/mL
[8]
  half-life at 10 µM: 0.298 h
[9]
  half-life at 10 µM: 1.14 h
[10]
  MIC: 0.015 µg/mL (≈ 0.0369 µM)
[11]
  Vd: 5 L/kg
[12]
  remaining at 24 h, 10 µM: 98%
Staphylococcus aureus [13]
  MIC: 0.03 µg/mL (≈ 0.0737 µM)

## CCc1oc(COc2ccc(F)c(C(N)=O)c2F)nc1-c1ccc(OC)cc1
[1]
  AUC: 200 ng·h/mL
[2]
  remaining at 24 h, 10 µM: 100%
[4]
  clearance: 319 mL/min/kg
Staphylococcus aureus [5]
  MIC: > 64 µg/mL
[6]
  half-life: 0.167 h
[7]
  C0: 1100 ng/mL
[8]
  half-life at 10 µM: 0.39 h
[9]
  half-life at 10 µM: 1.19 h
[10]
  MIC: 0.12 µg/mL (≈ 0.309 µM)
[11]
  Vd: 4.3 L/kg
[12]
  remaining at 24 h, 10 µM: 97%
Staphylococcus aureus [13]
  MIC: 0.12 µg/mL (≈ 0.309 µM)
